According to BindingDB's records for doi:10.1021/acs.jmedchem.0c01897 (University of Michigan, 2021):

Target: Signal transducer and activator of transcription 3 (Homo sapiens, UniProt P40763)
Experiment: Inhibition of IL-6 induced STAT3 transcriptional activity in human HEK293 cells expressing SIE-luc2P preincubated for overnight followed by IL-6 stimulation and measured after 24 hr by Bio-Glo luciferase reagent based microplate reader assay
Procedure, shortened: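 GloResponse SIE-luc2P HEK-293 cells were seeded at 10,000/well and incubated overnight. STAT3 was activated with IL6 (100 ng/ml) for 24 h, then compound was added for 24 h. Bio-Glo luciferase reagent was added and luminescence read after 5 min. IC50 from three independent experiments, mean ± SD.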

Chain of Signal transducer and activator of transcription 3 (P40763 whole entry): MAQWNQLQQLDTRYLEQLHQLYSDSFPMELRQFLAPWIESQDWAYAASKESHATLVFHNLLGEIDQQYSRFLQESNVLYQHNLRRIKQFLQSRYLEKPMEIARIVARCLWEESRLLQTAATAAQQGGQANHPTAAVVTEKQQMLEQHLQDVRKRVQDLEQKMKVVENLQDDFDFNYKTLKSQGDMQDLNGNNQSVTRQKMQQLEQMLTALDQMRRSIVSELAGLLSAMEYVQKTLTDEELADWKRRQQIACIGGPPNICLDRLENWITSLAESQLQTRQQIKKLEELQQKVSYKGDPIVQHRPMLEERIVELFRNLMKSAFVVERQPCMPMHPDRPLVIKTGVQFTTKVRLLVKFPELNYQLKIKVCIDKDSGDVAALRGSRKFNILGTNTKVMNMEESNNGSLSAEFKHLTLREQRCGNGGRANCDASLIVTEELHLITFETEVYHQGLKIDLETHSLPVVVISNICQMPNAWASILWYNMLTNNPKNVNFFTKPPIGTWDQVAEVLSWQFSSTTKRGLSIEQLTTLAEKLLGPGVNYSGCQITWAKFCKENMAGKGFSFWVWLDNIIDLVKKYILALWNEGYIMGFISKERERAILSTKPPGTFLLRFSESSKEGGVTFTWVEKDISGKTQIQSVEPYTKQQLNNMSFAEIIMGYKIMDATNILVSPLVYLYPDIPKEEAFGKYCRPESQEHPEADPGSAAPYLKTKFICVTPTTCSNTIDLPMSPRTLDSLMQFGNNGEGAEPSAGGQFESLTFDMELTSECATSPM

| Compound | IC50 [µM] |
| --- | --- |
| O=C1CCC(N2C(=O)c3cccc(NCCOCCOCCOCCNC(=O)c4cc5c(o4)C(=O)c4ccccc4C5=O)c3C2=O)C(=O)N1 (stereo not drawn) | 2.6 |
| Cc1ncsc1-c1ccc(CNC(=O)[C@@H]2C[C@@H](O)CN2C(=O)[C@@H](NC(=O)COCCOCCNC(=O)c2cc3c(o2)C(=O)c2ccccc2C3=O)C(C)(C)C)cc1 | 11.4 |
| O=C1CCC(N2C(=O)c3cccc(NCCNC(=O)c4cc5c(o4)C(=O)c4ccccc4C5=O)c3C2=O)C(=O)N1 (stereo not drawn) | 15.3 |
| O=C1CCC(N2C(=O)c3cccc(NCCOCCOCCOCCOCCNC(=O)c4cc5c(o4)C(=O)c4ccccc4C5=O)c3C2=O)C(=O)N1 (stereo not drawn) | 2.7 |
| O=C1CCC(N2C(=O)c3ccc(NCCOCCOCCNC(=O)c4cc5c(o4)C(=O)c4ccccc4C5=O)cc3C2=O)C(=O)N1 (stereo not drawn) | 3.4 |
| O=C1CCC(N2C(=O)c3cccc(C#CCCCNC(=O)c4cc5c(o4)C(=O)c4ccccc4C5=O)c3C2=O)C(=O)N1 (stereo not drawn) | 4.2 |
| O=C1CCC(N2C(=O)c3cccc(OCCCCNC(=O)c4cc5c(o4)C(=O)c4ccccc4C5=O)c3C2=O)C(=O)N1 (stereo not drawn) | 5.7 |
| O=C1CCC(N2C(=O)c3cccc(NCCOCCOCCOCCOCCOCCOCCNC(=O)c4cc5c(o4)C(=O)c4ccccc4C5=O)c3C2=O)C(=O)N1 (stereo not drawn) | 2.5 |
| CN1C(=O)CCC(N2C(=O)c3cccc(NCCCCCC4CCN(CCNC(=O)c5cc6c(o5)C(=O)c5ccccc5C6=O)CC4)c3C2=O)C1=O (stereo not drawn) | 1.7 |
| O=C1CCC(N2C(=O)c3cccc(NCCCCCNC(=O)c4cc5c(o4)C(=O)c4ccccc4C5=O)c3C2=O)C(=O)N1 (stereo not drawn) | 4.6 |
| O=C1CCC(N2Cc3c(NCCOCCOCCNC(=O)c4cc5c(o4)C(=O)c4ccccc4C5=O)cccc3C2=O)C(=O)N1 (stereo not drawn) | 10.9 |
| Cc1ncsc1-c1ccc(CNC(=O)[C@@H]2C[C@@H](O)CN2C(=O)[C@@H](NC(=O)COCCNC(=O)c2cc3c(o2)C(=O)c2ccccc2C3=O)C(C)(C)C)cc1 | > 30 |
| O=C1CCC(N2C(=O)c3cccc(NCCCCCC4CCN(CCNC(=O)c5cc6c(o5)C(=O)c5ccccc5C6=O)CC4)c3C2=O)C(=O)N1 (stereo not drawn) | 0.9 |
